# Source: PubChem BioAssay (several laboratories)
# OPRM1-OPRD1 inv: inverse agonist of human OPRM1-OPRD1 heterodimerization; inhibition, % at 9.3 µM; hit rate 0.21% among 340,000; AID 504357; cell-based MOR-DOR heterodimer luminescence, inverse agonism; in the data active means inhibition above about 22%, passing the limit was not always enough;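 further: 0% = cells with DMSO and 100% = wells without cells with DMSO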
# Target sequence (P35372 whole entry, looked up): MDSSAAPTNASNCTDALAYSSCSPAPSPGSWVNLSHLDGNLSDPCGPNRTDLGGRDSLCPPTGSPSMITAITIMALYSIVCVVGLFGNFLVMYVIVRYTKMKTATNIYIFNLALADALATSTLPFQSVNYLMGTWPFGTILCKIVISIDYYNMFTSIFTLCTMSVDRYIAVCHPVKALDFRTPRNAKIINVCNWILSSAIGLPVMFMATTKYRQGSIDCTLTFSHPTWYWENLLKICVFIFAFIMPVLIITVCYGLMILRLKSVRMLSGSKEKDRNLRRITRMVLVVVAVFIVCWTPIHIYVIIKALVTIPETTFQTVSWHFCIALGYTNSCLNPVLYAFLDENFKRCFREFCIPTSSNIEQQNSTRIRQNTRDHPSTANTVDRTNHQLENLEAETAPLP
# Target sequence (P41143 whole entry, looked up): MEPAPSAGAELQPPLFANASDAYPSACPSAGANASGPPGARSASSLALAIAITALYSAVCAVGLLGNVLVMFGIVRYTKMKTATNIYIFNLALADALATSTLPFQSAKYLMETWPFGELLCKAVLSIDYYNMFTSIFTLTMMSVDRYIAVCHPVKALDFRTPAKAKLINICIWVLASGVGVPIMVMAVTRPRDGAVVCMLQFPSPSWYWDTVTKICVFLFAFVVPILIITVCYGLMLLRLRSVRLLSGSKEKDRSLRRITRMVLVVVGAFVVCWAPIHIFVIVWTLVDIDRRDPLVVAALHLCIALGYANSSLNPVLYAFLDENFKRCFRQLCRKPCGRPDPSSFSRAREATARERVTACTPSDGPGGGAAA
# HTR5A inv ag: counter-screen for OPRM1-OPRD1 inverse agonists: human HTR5A inverse agonism. hit rate 0.083% among 340,000. HTR5A cell line, luminescence. inhibition, % at 9.3 µM. AID 504634. P47898; in the data active means inhibition mostly above about 23%, no sharp cut-off; inactive means mostly below about 18%;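 further: 0% = cells with DMSO and 100% = no-cell wells with DMSO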
# MOR-DOR ag: agonists of human mu-delta opioid receptor heterodimerization | activation, % at 9.3 µM | P35372+P41143 | AID 504326 | hit rate 0.3% among 340,000 | cells, OPRM1-OPRD1 heterodimerization, luminescence; in the data active means activation above about 18%;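 further: 0% = vehicle-treated cells and 100% = reference agonist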
# Lipid droplet: hepatic lipid droplet formation modulation; AML12 mouse hepatocytes, oleate lipid droplets, BODIPY imaging; hit rate 0.4% among 240,000; AID 1656; inhibition, % at 6.5 µM;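 active means lipid droplet intensity inhibited by at least 50%, with more than 500 cells counted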
#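 Test system: AML12 hepatocytes (mouse); reagent: oleate loading, 100 µM; dosing: one dose, 6.5 µM compound; incubation: overnight exposure; signal: fluorescence imaging, 20x objective, two fields per well; read-out basis: % inhibition of corrected integrated BODIPY droplet signal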
# HTR5A ag: counter-screen for OPRM1-OPRD1 agonists: human HTR5A agonism | P47898 | HTR5A agonist assay, luminescence, cell-based | activation, % at 9.3 µM | hit rate 0.61% among 340,000; in the data active means activation mostly above about 9.5%, no sharp cut-off; inactive means mostly below about 7.6%;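 further: 0% = cells with vehicle only and 100% = reference agonist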
# Lipid drop inh: hepatic lipid droplet formation inhibition, confirmed; AID 463183; shares compounds with Lipid droplet; inhibition, % at 5.2 µM; AML12 mouse hepatocytes, BODIPY lipid droplet imaging; droplets induced with 100 µM oleic acid; hit rate 65% among 870;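 active means inhibition of lipid droplet metric at least 50%, with more than 300 cells in each of four replicates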;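 further: plate controls were DMSO with oleic acid for no effect and 5 µM Triacsin-C for full effect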
# AML12 cytotox: AML12 hepatocyte cytotoxicity (counter-screen). AID 463200. z-score at 5 µM. AML12 mouse hepatocytes, DAPI nuclear morphology cytotoxicity imaging; hits give high values; cells fed 100 µM oleate overnight. hit rate 3% among 870. shares compounds with Lipid droplet; in the data active means z-score above about 6.3;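 further: compound exposure lasted overnight at 37 °C before fixation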
# AML12 tox conf: confirmation of cytotoxicity in AML12 mouse hepatocytes. shares compounds with Lipid droplet. AML12 mouse hepatocyte viability, ATP luminescence; cells loaded with 100 µM oleic acid. cytotoxicity, % at 50 µM. 530 tested, under 10 active;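 active means cytotoxicity above 50% in each of four replicates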;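 further: compound exposure lasted overnight at 37 °C before the ATP read; 0% = DMSO-treated cells and 100% = wells with no cells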
# * marks the source's active call; other numbers are inactive results; . = no result shown. Most compounds without a hit are left out; they make up all but 1.4% or so of the library.
SMILES,OPRM1-OPRD1 inv,HTR5A inv ag,MOR-DOR ag,Lipid droplet,HTR5A ag,Lipid drop inh,AML12 cytotox,AML12 tox conf
COc1ccccc1N1CCN(C(=O)CSc2nc3ccccc3nc2N2CCC(C)CC2)CC1,6.8,-27.8,-1.1,51.6*,9.8,25.8,0.4,.
CCOc1ccc(CCNC(=O)CCCn2c(=O)c3cccn3c3cccnc32)cc1OCC,4.9,-5.5,-0.9,69.2*,1.4,88.3*,-1.02,4.2
CCOc1ccc(CCNC(=O)Cn2c(-c3nonc3N)nc3ccccc32)cc1OCC,.,.,.,75.2*,.,100.8*,0.986,25.1
COc1ccc(N=C2C(=Nc3ccc(OC)cc3)N(c3ccc(OC)cc3)C(=S)N2C)cc1,3.6,7.1,-0.6,57.6*,-5.9,108.9*,0.27,16.3
COc1cccc(CSc2nc(N)cc(N)n2)c1,8.9,-6.2,-1.7,2.2,-0.2,.,.,.
Cc1ccccc1Cn1nc(C)c(NC(=O)C2c3ccccc3Oc3ccccc32)c1C,7.5,-4.3,-1.1,80.9*,-6.5,100.5*,-0.316,-3.8
Cc1cc(C(=O)NC2CCCc3c2cnn3-c2ccc(C)c(C)c2)nc(C)n1 (stereo not given),2.2,15.1,-0.4,58.3*,4.1,61.8,-1.08,0.3
Cc1cccc(NC(=O)c2ccc(S(=O)(=O)N3CC(C)OC(C)C3)cc2)n1 (stereo not given),3.9,-6.0,-0.6,.,2.4,.,.,.
COc1ccc(CCNC(=O)C2CC3Cn4c(nc5cc6ccccc6cc54)C3N2C)cc1 (stereo not given),14.3,-6.2,-3.1,51.3*,2.5,7.9,0.472,.
COc1ccc(C)cc1NC(=O)CCNS(=O)(=O)c1cccc(C(F)(F)F)c1,6.2,-13.4,-1.2,55.2*,5.0,83.4*,0.182,6.1
CCOc1ccc(NC(=O)CSc2nc3ccccc3nc2N2CCCC2)cc1,2.0,-15.5,-0.3,81.1*,5.1,106.3*,-1,12.8
CC1=C/C(=N\Nc2ccccc2[N+](=O)[O-])CC(C)(C)C1,-17.1,-11.3,3.4,76.8*,4.3,114.7*,-0.266,.
C#CCOCCOCCOCCNc1nc(N2CCN(C(=O)[C@H]([C@@H](C)CC)n3cc([C@@H](N)Cc4ccc(O)cc4)nn3)CC2)nc(N2CCN(C(=O)[C@H]([C@@H](C)CC)n3cc([C@@H](N)CC(C)C)nn3)CC2)n1,12.4,-8.6,-2.1,-1.2,3.2,.,.,.
COc1ccc(N2CCN(Cc3nc(N)nc(Nc4ccccc4OC)n3)CC2)cc1,0.4,-1.2,-0.1,.,-2.6,.,.,.
O=C(NC1CCCc2c1cnn2-c1cc(F)cc(F)c1)c1ccccn1 (stereo not given),-19.2,-1.6,3.6,63.8*,-0.4,100.5*,0.745,12.1
CCOc1cc(C(=O)Nc2ccc(N3CCN(S(C)(=O)=O)CC3)cc2)cc(OCC)c1OCC,6.0,11.3,-1.0,61.4*,2.8,93.0*,0.8,6.9
COc1cc2c3nnc(-c4ccc(F)cc4)c-3cn(Cc3cccc(C)c3)c2cc1OC,-36.6,10.4,6.2,54.3*,-3.5,40.1,4.4,.
O=C(CN(C1CCCCC1)S(=O)(=O)c1ccccc1)NCC1CCCO1 (stereo not given),4.3,-20.8,-0.7,-3.3,7.3,.,.,.
O=C(CN(Cc1ccccc1Cl)C(=O)c1csnn1)NC1CCCC1,-4.4,-2.6,0.6,-6.5,5.8,.,.,.
COc1ccccc1CN(C)C(=O)c1ccccc1Sc1ccccc1C#N,-1.8,-8.4,0.3,-7.1,3.4,.,.,.
CCOc1ccc2c(c1)-c1c(ssc1=S)C(C)(C)N2C(=O)c1ccco1,15.0,25.0,-2.9,74.6*,-5.6,89.9*,21.1*,.
Cc1ccc(NC(=S)NCC2CCN(C(C)c3ccccc3)C2)cc1 (stereo not given),3.7,-1.2,-0.7,-4.7,2.4,.,.,.
O=C(CCS(=O)(=O)c1ccc(Br)cc1)NCCC1=CCCCC1,15.1,19.4,-2.9,-1.7,-0.7,.,.,.
COc1ccc(CCNC(=O)CC(c2ccccc2)c2cc(C)ccc2O)cc1OC (stereo not given),-1.9,-9.1,0.3,53.4*,2.3,30.0,0.953,.
COc1ccccc1N1CCN(C(=O)Cn2ncc3c([nH]c4ccccc43)c2=O)CC1,1.8,1.9,-0.3,52.4*,-0.5,70.8*,-1.48,7.6
SMILES,OPRM1-OPRD1 inv,HTR5A inv ag,MOR-DOR ag,Lipid droplet,HTR5A ag,Lipid drop inh,AML12 cytotox,AML12 tox conf
Cc1cc2nn(-c3ccc(Cl)cc3)nc2cc1N,-12.9,-20.2,2.5,62.5*,5.5,72.7*,0.243,48.8
CCC1(c2ccccc2)NC(=O)N(CC(=O)N(C)Cc2c(F)cccc2Cl)C1=O (stereo not given),4.1,5.7,-0.8,81.2*,-2.1,99.0*,0.204,14.0
Cc1cc2c(cc1C)CSC(c1ccccc1O)SC2,-71.4,-4.3,14.2,18.9,7.0,.,.,.
C(=C\c1ccco1)/C1=NN(c2ccccc2)C(c2ccco2)C1 (stereo not given),-1.9,-6.5,0.4,14.9,1.8,.,.,.
Cc1ccc(-c2noc(CN3CCCCC3)n2)cc1,-2.7,13.8,0.5,.,-4.5,.,.,.
CCOc1cc(/C=N\Nc2nc(Nc3ccccc3)nc(N3CCOCC3)n2)ccc1OC(=O)c1ccco1,-25.0,-12.9,4.9,132.0*,1.7,108.8*,20.5*,.
OC(COc1ccc2cc(Br)ccc2c1)Cn1ccnc1 (stereo not given),3.8,-0.6,-0.7,52.8*,0.2,27.5,-0.386,.
O=C(CN1C(=O)CSc2ccc(S(=O)(=O)N3CCOCC3)cc21)NCc1ccc(Cl)cc1,10.8,-3.6,-2.1,-21.0,1.9,.,.,.
COc1ccc(CN(C)C(=O)CNC(=O)Cc2cccc3ccccc23)c(OC)c1OC,7.9,13.2,-1.5,52.8*,4.8,82.5*,-0.31,15.5
COc1cccc(C(=O)NC2CCCc3c2cnn3-c2cc(C)cc(C)c2)c1 (stereo not given),10.0,10.2,-1.9,73.8*,-2.7,107.8*,-0.268,9.9
Cc1sc2ncn(CC(=O)NC3CCCCC3)c(=O)c2c1C,11.2,7.2,-2.8,.,-3.0,.,.,.
O=C(CCl)N(c1ccccc1)c1ccccc1,1.4,10.2,-0.3,-6.3,-4.0,.,.,.
CN(C(=O)c1cccc(NC(=O)Cc2ccc(NC(=O)C3CCN(S(=O)(=O)c4cccc([N+](=O)[O-])c4)CC3)cc2)c1)C1CC1,-9.0,-3.6,1.9,.,1.0,.,.,.
CCOc1ccc(CCNC(=O)c2ccc(C)c(S(=O)(=O)N3CCOCC3)c2)cc1OCC,13.0,-16.1,-3.5,.,-0.7,.,.,.
Cc1cc2cc(C#N)c(N3CCN(S(C)(=O)=O)CC3)nc2cc1C,-0.5,11.2,0.1,14.5,1.0,.,.,.
Nc1nc(-c2ccccc2)c(N=Nc2cccc3ccccc23)s1,22.1,43.4,-4.6,113.0*,-14.7,114.7*,0.425,43.5
CCOC(=O)N1CCN(c2nc(-c3ccccc3)c3ccccc3n2)CC1,-9.8,-4.4,2.2,0.8,1.2,.,.,.
COc1cc2ncnc(NCc3ccccc3C)c2cc1OC,0.2,-15.9,0.0,45.5,6.2,.,.,.
COc1ccc(Cl)cc1NC(=S)N1CCCC1,7.4,5.9,-1.4,-6.8,-2.1,.,.,.
